Reference: PubChem BioAssay
Values without a mark were called inactive.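 How the source made its calls: active means fluorescence slope after compound addition differing from the mean of all tested samples at 99.7% confidence, mostly higher but some lower; inactive means the rest.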

These molecules were tested against Muscarinic acetylcholine receptor M4 (Homo sapiens) (UniProt P08173) (assay: compounds altering M4/GIRK thallium flux, either direction, primary screen, M4 allosteric agonist project, cell-based, HEK293 M4/GIRK, BTC-AM (AID 625;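 further: thallium influx through GIRK channels coupled to M4 in HEK293 cells with BTC-AM dye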)). Details: at 10 µM, actives lie on both sides.
Sequence of Muscarinic acetylcholine receptor M4 (Homo sapiens) (P08173 whole entry, looked up): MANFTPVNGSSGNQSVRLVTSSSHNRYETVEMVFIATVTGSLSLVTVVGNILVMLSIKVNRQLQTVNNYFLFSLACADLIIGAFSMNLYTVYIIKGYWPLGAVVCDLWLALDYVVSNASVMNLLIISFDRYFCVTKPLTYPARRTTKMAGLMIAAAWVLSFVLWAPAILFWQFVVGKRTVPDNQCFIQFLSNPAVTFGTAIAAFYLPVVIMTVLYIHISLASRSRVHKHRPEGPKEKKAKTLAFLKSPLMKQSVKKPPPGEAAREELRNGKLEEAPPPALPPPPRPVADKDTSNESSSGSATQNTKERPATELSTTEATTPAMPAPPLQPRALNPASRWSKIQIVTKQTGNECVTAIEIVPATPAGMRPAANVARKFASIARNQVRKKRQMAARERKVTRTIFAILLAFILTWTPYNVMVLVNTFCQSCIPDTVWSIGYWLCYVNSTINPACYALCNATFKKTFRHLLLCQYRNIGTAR
Procedure, shortened: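 Material – HEK293 cells with M4 receptor and GIRK channels · Buffer or medium – pH 7.3 thallium assay buffer · Doses – one dose, 10 µM final · Timing – cells overnight at 37 °C, BTC-AM loading 1 h, reads 2 min total · Measured by – kinetic fluorescence with BTC-AM dye · Controls – carbachol and DMSO controls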

Compound	fluorescence slope
CC(=O)c1c(C)[nH]c(C(=O)Nc2ccc3c(c2)OCCO3)c1C	0.00406
O=c1cc(-c2ccccc2)[nH]c2nc3ccccc3n12	0.00541
Cc1cccc(-n2c(Cc3cc(=O)[nH]c(=O)[nH]3)nnc2SCC(=O)NCc2ccco2)c1	0.00455
O=C(COc1nnc2ccccn12)N1CCN(S(=O)(=O)c2ccccc2)CC1	0.00653
Cc1cc(N2C(=O)C3C4C=CC(C4)C3C2=O)ccc1Br (stereo not given)	0.00619
Cc1ccc(S(=O)(=O)N(CC(=O)N2CCOCC2)CC(=O)N2CCOCC2)cc1	0.00519
COc1ccc(C2=NOC(C(=O)NCc3ccc(F)cc3)C2)cc1OC (stereo not given)	0.00618
COCCCNS(=O)(=O)c1ccc2c(c1)CCN2C(C)=O	0.00611
COc1ccc(C(NC(=O)c2ccco2)c2ccc(OC)c(OC)c2)cc1 (stereo not given)	0.00496
CCC(C)N=C1SCC(C)(/C=N/O)S1 (stereo not given)	0.00292
COc1ccc(-c2noc(CCC(=O)Nc3nc4ccccc4s3)n2)cc1	0.0103
CCCC1(C(=O)OCC)NC(c2ccc(N(C)C)cc2)C2C(=O)N(c3ccccc3)C(=O)C21 (stereo not given)	0.0068
Cc1nnc(SCC(=O)Nc2ccc3c4c(cccc24)CC3)n1C	0.00568
CCCCCC1NC(=O)NC1CCCCCC(=O)O (stereo not given)	0.00606
O=C(Nc1ccccc1C(=O)N1CCCCCC1)c1cccc(S(=O)(=O)N2CCOCC2)c1	0.00535
CC(C(=O)c1ccccc1)n1cnc2ccccc2c1=O (stereo not given)	0.00459
COc1cc(OC)c(C(=O)Nc2ncn[nH]2)cc1OC	0.00435
CCOC(=O)C1=C(Cn2cnc3ccccc32)NC(=O)NC1c1cc(C)ccc1C (stereo not given)	0.00427
CCOC(=O)c1c(NC(=O)CSc2nnc(-c3cccnc3)o2)sc(C)c1C	0.00591
CC(=O)c1cc2c(=O)c3cc(C)ccc3oc2nc1C	0.00597

Compound	fluorescence slope
COc1ccc(NC(=O)CSc2nnc(-c3ccncc3)n2CC2CCCO2)c(OC)c1 (stereo not given)	0.00641
CCOC(=O)c1ccccc1NC(=O)COC(=O)C1=COCCO1	0.00593
CCN(Cc1nc2cc(OC)c(OC)cc2c(=O)[nH]1)C(=O)c1ccc(S(=O)(=O)N(C)C)cc1	0.00948
COc1ccc(Cc2nn3c(-c4cc(OC)c(OC)c(OC)c4)nnc3s2)cc1	0.00585
Cc1nc(NC(=O)C2CC3CCCC(C2)C3=O)sc1C (stereo not given)	0.00306
O=S(=O)(NC1=NCCC1)c1cccs1	0.00585
O=C(COC(=O)C1=COCCO1)Nc1ccccc1Oc1ccccc1	0.00561
O=C(CSc1nc(-c2ccco2)cc(C(F)(F)F)n1)N1CCCc2ccccc21	0.00488
O=c1oc2ccccc2n1CCc1ccccc1	0.00443
CS(=O)(=O)N(CC(=O)O)c1cccc(Cl)c1	0.00338
O=C(OCC(=O)N1CCCC1)c1cncc(Br)c1	0.00528
O=C(O)C1CC(=O)N(Cc2ccccc2)C1 (stereo not given)	0.00382
CC(C(=O)Oc1ccc2c(c1)OCO2)N1C(=O)c2ccccc2C1=O (stereo not given)	0.00538
COc1cccc(-n2nnnc2SCC(=O)NCc2ccco2)c1	0.00522
CCOC(=O)c1cccc(NC(=O)CCn2nnc3ccccc32)c1	0.00454
Clc1ccc(Cl)c(-c2nn3c(COc4ccccc4)nnc3s2)c1	0.00451
Nc1nnc(SCC(=O)N2CCN(c3ccccc3)CC2)n1-c1ccccc1	0.00636
C=CCn1c(C)cc(C(=O)CSc2nc3ccccc3c(=O)[nH]2)c1C	0.0056
c1ccc(-c2cn3cccnc3n2)cc1	0.00503
C#CC(CO)N(CCN(Cc1ccccc1)C(C#C)CO)Cc1ccccc1 (stereo not given)	0.00458
